Data set [1] in a line: Metabolic stability in mouse plasma assessed as half life at 5 uM and measured upto 120 mins by UPLC-MS/MS analysis. It is filed as ADME, cell-free. The essentials:
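Male mouse plasma at 37 °C with compound added from a 5 µM solution […]. Sampled at 0, 15, 30, 45, 60 and 120 min, quenched with acetonitrile and read by LC-MS/MS (MRM) in duplicate. Procaine positive control. Remaining % and t1/2 derived from MRM area relative to t = 0.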

A short description of data set [2]: Antitumor activity in high alert medicated patient derived human GBM1 cells xenografted in immunodeficient nude mouse model assessed as change in tumor volume at 20 mg/kg,ip QD cotreatment with Temozolomide at 42 mg/kg,po QD and measured after 11 days relative to control. It is filed as functional. The settings on record: time 11 day. The essentials:
(§1)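 Female athymic nude mice bearing subcutaneous GBM1-HAM PDX fragments (20 mm³); treatment began day 11 post-implant at tumour volumes 75-196 mm³, 10 per group. Compound i.p. daily in cyclodextrin vehicle (17 days alone, 27 days in combination); temozolomide 42 mg/kg p.o. daily for 5 days in PBS/glucose/Tween 80. Calliper volumes three times weekly; body weight and clinical signs monitored.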
A general note: Xenograft models place foreign cells or tissue in a host animal.

Data set [3] can be described thus: Drug uptake in human hTERT-RPE1 cells assessed as drug co-localization with OSBP perinuclear region of cell incubated for 30 mins by immunofluorescence analysis. The class given is ADME, cell-based. The settings on record: tert-rpe1, 0.5 h. The essentials:
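hTERT-RPE-1 cells incubated 30 min with compound, then fixed (4% paraformaldehyde, 0.1% glutaraldehyde, 10 min), quenched with 50 mM NH₄Cl and permeabilized in saponin 0.05%/BSA 0.2%. Immunolabeled for OSBP and TGN-46. Compound imaged directly by UV-adapted widefield fluorescence (excitation 330, emission 410 nm).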

The target in data set [4] is mTORC1 (Homo sapiens) (UniProt P42345+Q8N122+Q9BVC4). Briefly: Inhibition of mTORC1 signalling in human U-87 MG cells assessed as decrease in S6 phosphorylation at S240/244 residue at 0.05 to 1 uM incubated for 48 hrs by Western blot analysis. It is filed as cell-based. The essentials: (§2)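 U-87 MG cells cultured two days, then exposed 48 h to increasing doses. Lysed in RIPA with protease inhibitors; 5 µg protein run on 4-20% SDS gels and transferred to PVDF. Probed for phospho/total AKT, S6, S6K, P62 and LC3, detected by ECL. Band intensities normalized to β-actin.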
Sequence of mTORC1 (Homo sapiens) (Q8N122 whole entry, looked up, other chains not shown): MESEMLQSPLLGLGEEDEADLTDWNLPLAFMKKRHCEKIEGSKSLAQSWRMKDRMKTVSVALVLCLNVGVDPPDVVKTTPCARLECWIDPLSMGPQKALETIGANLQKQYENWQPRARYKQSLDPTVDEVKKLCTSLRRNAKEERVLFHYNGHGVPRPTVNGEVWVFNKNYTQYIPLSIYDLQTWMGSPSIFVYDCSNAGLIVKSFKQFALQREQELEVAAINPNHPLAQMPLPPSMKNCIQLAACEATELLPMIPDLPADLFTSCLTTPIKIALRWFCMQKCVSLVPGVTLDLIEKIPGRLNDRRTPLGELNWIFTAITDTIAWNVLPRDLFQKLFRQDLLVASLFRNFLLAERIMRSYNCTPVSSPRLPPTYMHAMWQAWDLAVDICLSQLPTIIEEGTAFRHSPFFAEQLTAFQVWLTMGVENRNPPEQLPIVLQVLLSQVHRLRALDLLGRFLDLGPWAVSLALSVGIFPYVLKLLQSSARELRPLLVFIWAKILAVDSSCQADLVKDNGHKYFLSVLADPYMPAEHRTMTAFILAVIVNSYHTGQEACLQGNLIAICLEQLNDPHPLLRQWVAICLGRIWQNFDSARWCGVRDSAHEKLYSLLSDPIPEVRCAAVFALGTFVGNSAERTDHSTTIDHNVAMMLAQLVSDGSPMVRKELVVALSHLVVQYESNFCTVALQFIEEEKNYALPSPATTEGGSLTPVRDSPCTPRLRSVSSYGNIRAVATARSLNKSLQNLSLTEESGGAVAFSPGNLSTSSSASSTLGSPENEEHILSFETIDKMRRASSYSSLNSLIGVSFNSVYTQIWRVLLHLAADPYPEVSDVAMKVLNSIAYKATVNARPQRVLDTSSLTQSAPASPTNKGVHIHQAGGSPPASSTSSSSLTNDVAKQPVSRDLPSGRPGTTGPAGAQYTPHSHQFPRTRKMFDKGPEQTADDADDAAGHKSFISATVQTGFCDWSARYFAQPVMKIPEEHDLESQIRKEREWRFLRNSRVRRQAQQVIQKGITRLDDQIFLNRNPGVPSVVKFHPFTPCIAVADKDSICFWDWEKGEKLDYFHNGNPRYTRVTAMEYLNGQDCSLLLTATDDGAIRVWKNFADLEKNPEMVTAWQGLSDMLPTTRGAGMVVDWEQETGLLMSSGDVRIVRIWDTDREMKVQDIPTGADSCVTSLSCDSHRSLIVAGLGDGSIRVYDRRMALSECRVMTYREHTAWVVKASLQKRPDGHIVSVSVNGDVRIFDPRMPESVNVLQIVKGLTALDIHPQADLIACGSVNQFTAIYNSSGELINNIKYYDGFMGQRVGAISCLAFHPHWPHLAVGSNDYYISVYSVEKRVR
Sequence of mTORC1 (Homo sapiens) (Q9BVC4 whole entry, looked up, other chains not shown): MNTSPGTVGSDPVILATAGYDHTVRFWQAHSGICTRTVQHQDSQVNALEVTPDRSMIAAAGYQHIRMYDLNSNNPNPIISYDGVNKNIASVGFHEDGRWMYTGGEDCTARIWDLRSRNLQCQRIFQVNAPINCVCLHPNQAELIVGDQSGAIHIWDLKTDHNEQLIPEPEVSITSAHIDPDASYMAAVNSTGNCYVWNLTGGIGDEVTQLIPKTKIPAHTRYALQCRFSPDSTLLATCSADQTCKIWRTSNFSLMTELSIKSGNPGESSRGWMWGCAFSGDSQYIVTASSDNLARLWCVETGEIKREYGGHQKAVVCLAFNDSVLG

Data set [5] has as its target T1, Oxysterol-binding protein 1 (Homo sapiens, UniProt P22059).
T1 sequence (P22059 whole entry): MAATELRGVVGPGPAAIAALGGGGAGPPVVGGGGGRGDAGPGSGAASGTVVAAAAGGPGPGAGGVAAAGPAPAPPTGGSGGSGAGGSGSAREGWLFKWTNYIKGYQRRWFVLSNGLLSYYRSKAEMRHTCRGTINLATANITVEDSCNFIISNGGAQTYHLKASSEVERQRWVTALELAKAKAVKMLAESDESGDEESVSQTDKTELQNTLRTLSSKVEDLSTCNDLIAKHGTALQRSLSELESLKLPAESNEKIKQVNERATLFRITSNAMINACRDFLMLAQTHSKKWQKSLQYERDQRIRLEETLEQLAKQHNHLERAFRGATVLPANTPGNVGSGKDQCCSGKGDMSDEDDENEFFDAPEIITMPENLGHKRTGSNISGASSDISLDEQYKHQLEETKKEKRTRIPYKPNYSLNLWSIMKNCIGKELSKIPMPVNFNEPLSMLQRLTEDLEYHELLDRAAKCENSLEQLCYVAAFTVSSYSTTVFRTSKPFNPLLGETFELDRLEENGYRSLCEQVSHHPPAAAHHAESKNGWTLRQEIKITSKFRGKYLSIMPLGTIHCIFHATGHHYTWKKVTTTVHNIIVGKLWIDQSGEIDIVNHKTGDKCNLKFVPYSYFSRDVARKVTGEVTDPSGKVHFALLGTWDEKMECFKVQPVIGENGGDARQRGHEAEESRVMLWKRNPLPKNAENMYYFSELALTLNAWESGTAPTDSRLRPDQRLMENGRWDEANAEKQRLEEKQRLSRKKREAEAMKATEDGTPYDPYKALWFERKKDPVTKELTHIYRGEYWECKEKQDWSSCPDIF
Nature of the data set: Inhibition of human C-terminal 6-His tagged OSBP ORD domain (401 to 807 residues) expressed in baculovirus-infected Sf9 cells assessed as reduction in DHE transfer from liposome (Le mimicking ER) to liposome (Lg mimicking golgi) with compound by FRET assay. In short, it runs like this:
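Purified human OSBP ORD (401-807, C-terminal 6×His) from baculovirus-infected Sf9 cells, used in a DHE sterol transfer fluorescence assay. Signal corrected for compound fluorescence. Kinetics fitted linearly or by ΔF = ΔFmax(1 − e^−kt) to give apparent k, which was plotted against compound concentration. Ki from a quadratic (tight binders) or hyperbolic equation, three independent experiments.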

A short description of data set [6]: Antitumor activity in high alert medicated patient derived human GBM1 cells xenografted in immunodeficient nude mouse model assessed as tumor growth inhibition at 50 mg/kg,ip QD and measured after 9 to 11 days. It is filed as functional. The essentials: as §1
Data set [7] in a line: Antitumor activity in high alert medicated patient derived human GBM1 cells xenografted in immunodeficient nude mouse model assessed as change in tumor volume at 50 mg/kg,ip QD cotreatment with Temozolomide at 42 mg/kg,po QD and measured after 11 days relative to control. The class given is functional. The settings on record: time 11 day. The essentials: as §1
A short description of data set [8]: Toxicity in immunodeficient nude mouse model xenografted with high alert medicated patient derived human GBM1 cells assessed as body weight change at 50 mg/kg,ip QD for 27 days cotreatment with Temozolomide at 42 mg/kg,po QD for 5 days. It is filed as organism-based. The settings on record: in vivo, 648 h, time 27 day. In short, it runs like this: as §1
Data set [9] relates to U-87 MG. Nature of the data set: Induction of autophagy in human U-87 MG cells assessed as decrease in LC3I expression at 0.05 to 1 uM incubated for 48 hrs by Western blot analysis. The settings on record: U-87MG ATCC. The class given is functional, cell-based. In short, it runs like this: as §2
Data set [10] deals with U-87 MG. Nature of the data set: Induction of autophagy in human U-87 MG cells assessed as increase in LC3II expression at 0.05 to 1 uM incubated for 48 hrs by Western blot analysis. The class given is functional, cell-based. The settings on record: U-87MG ATCC. The essentials: as §2
In general terms: A western blot detects proteins with antibodies after separation by electrophoresis.

The subject of data set [11] is U-87 MG. Briefly: Antiproliferative activity against human U-87 MG cells assessed as inhibition of cell proliferation incubated for 72 hrs by CellTiter-Glo luminescent assay. The class given is functional, cell-based, U-87MG ATCC. In short, it runs like this: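 A549 in RPMI 1640 and U-87MG in DMEM, each with 10% FCS and 1% glutamine, at 37 °C and 5% CO₂. Cells seeded at 3000/well, dosed the next day, treated 72 h. Viability read by CellTiter-Glo luminescence with DMSO-treated cells set to 100%. IC50 taken from survival curves over three independent experiments.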
A general note: ATP-based viability assays read luminescence as a measure of living cells.

A short description of data set [12]: Antitumor activity in high alert medicated patient derived human GBM1 cells xenografted in immunodeficient nude mouse model assessed as T/C ratio at 50 mg/kg,ip QD cotreatment with Temozolomide at 42 mg/kg,po QD and measured from 9 to 11 days. The class given is functional. The settings on record: time 9-11 day. In short, it runs like this: as §1
A short description of data set [13]: Antitumor activity in high alert medicated patient derived human GBM1 cells xenografted in immunodeficient nude mouse model assessed as T/C ratio at 50 mg/kg,ip QD and measured after 9 to 11 days. The class given is functional. The settings on record: time 9-11 day. In short, it runs like this: as §1

As to `CC1(C)CCc2c(O)cc(/C=C/c3cc(O)c4c(c3)C[C@@H]3C(C)(C)[C@H](OC=O)CC[C@@]3(C)O4)cc2O1`, in data set [1], the half-life at 5 µM worked out at 51 min. In addition, the Activity is 396.24% in data set [2]; 329.18% in data set [7]; “Non-Toxic” in [8]; “Dose-Dependent Effect” in data set [9]; “Dose-Dependent Effect” in [10]. The Drug uptake entry in data set [3] is “Active”. For the same molecule, in [4], the inhibition entry is “Dose-Dependent Effect”. Also, the Ki in [5] was 1070 nM. The TGDI at 50 mg/kg in data set [6] worked out at 1.37%. In data set [11], the IC50 turned out to be 12.4 nM. The values for the T/C in [12] and in [13] were 41.43% and 70.05%, respectively.

A word on the half-life: it is the time in which the quantity being followed falls by half. As usually defined, the Ki is a dissociation constant, usually derived from enzyme kinetics or from competition with a known ligand. Usually IC50 stands for the midpoint of a concentration-inhibition curve. For orientation: T/C means the ratio of treated to control.

Values taken from ChEMBL document CHEMBL5370602, “Structure-Based Design of a Lead Compound Derived from Natural Schweinfurthins with Antitumor Properties That Target Oxysterol-Binding Protein” (J Med Chem, 2023).
